Values after ≈ are worked out from the molar mass of the structure shown. Values joined by “and” are separate entries in the source; they are usually repeats but may differ in a detail not shown here. Equal entries are not always repeated.
Legend:
Cytomegalovirus [1] = assay: Minimum inhibitory concentration was determined against CMV(Davis) in E6SM cell culture; format: functional; settings: Human betaherpesvirus 5
Procedure, shortened: (§1)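 Confluent E6SM cultures in microtiter trays were infected with 100 CCID50 of virus. After 1 h adsorption, residual virus was removed and cultures were incubated with varying compound concentrations. Cytopathicity was read once virus controls reached completion. The value is the concentration reducing virus-induced cytopathogenicity by 50%, as the mean of two independent determinations.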

Human alphaherpesvirus 1 [2] = assay: Minimum inhibitory concentration was determined against HSV-1 (F) in E6SM cell culture; format: functional, herpes simplex virus; procedure, shortened: as §1
[3] = Minimum inhibitory concentration was determined against HSV-2 (196) in E6SM cell culture; format: functional, herpes simplex virus; procedure, shortened: as §1
Cytomegalovirus [4] = assay: Minimum inhibitory concentration was determined against CMV(AD169) in E6SM cell culture; format: functional; settings: Human betaherpesvirus 5; procedure, shortened: as §1
[5] = Minimum inhibitory concentration was determined against HSV-2 (Lyons) in E6SM cell culture; format: functional, herpes simplex virus; procedure, shortened: as §1
HEL [6] = assay: Cytotoxicity concentration required to microscopically detectable alteration of cell morphology HEL; format: functional, Homo sapiens
Vero = assay: Cytotoxicity concentration required to microscopically detectable alteration of cell morphology in Vero; format: functional, Chlorocebus sabaeus
Procedure, shortened: (§2)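 Cytotoxicity was scored as the minimum concentration giving a microscopically detectable change in normal cell morphology of E6SM, HeLa or Vero cell cultures.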

E6SM = assay: Cytotoxicity concentration required to microscopically detectable alteration of cell morphology in E6SM; format: functional, Homo sapiens; procedure, shortened: as §2
Human alphaherpesvirus 1 [7] = assay: Minimum inhibitory concentration was determined against HSV-1 (TK-/TK+VMW1837) in E6SM cell culture
[8] = (§3) Minimum inhibitory concentration was determined against HSV-1 (McIntyre) in E6SM cell culture; format: functional, herpes simplex virus; settings: Human alphaherpesvirus 1; procedure, shortened: as §1
[9] = Minimum inhibitory concentration was determined against HSV-1 (TK-KOS ACV) in E6SM cell culture; format: functional, herpes simplex virus; settings: Human alphaherpesvirus 1; procedure, shortened: as §1
Human alphaherpesvirus 1 [10] = assay: Minimum inhibitory concentration was determined against HSV-1 (G) in E6SM cell culture; format: functional, herpes simplex virus; procedure, shortened: as §1
[11] = Minimum inhibitory concentration was determined against HSV-1 (KOS) in E6SM cell culture; format: functional, herpes simplex virus; procedure, shortened: as §1
HEL [12] = assay: Cytotoxicity concentration required to reduce cell growth by 50% in HEL; format: functional, Homo sapiens
Procedure, shortened: (§4)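 In HEL cells, cytotoxicity was measured as inhibition of normal cell growth, and the value is the concentration reducing cell growth by 50%.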

HeLa = assay: Cytotoxicity concentration required to microscopically detectable alteration of cell morphology in HeLa; format: functional, Homo sapiens; procedure, shortened: as §2
[13] = Selectivity index was determined against HSV-1 (F) in E6SM cell culture; format: functional
[14] = Minimum inhibitory concentration was determined against HSV-1 (TK-/TK+VMW1837) in E6SM cell culture; format: functional, herpes simplex virus; procedure, shortened: as §1
Cytomegalovirus [15] = assay: Minimum inhibitory concentration was determined in CMV (AD169) in HEL cell; format: functional; settings: Human betaherpesvirus 5
Procedure, shortened: (§5)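 HEL cell cultures were infected with 20 PFU of virus and incubated with varying compound concentrations. The value is the concentration reducing virus plaque formation by 50%, as the mean of two independent determinations.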

[16] = Selectivity index was determined against CMV (AD 169) in HEL cells; format: functional
HEL [17] = assay: Cytotoxicity concentration required to inhibit the cell growth by 50% in HEL; format: functional, Homo sapiens; procedure, shortened: as §4
[18] = Selectivity index was determined against VZV (TK-YS/R) in HEL cells; format: functional
[19] = Selectivity index was determined againstHSV-2 (196) in E6SM cell culture; format: functional
[20] = Selectivity index was determined in HSV-1 (KOS) in E6SM cell culture; format: functional
Cytomegalovirus [21] = assay: Minimum inhibitory concentration was determined in CMV (Davis) in HEL cell; format: functional; settings: Human betaherpesvirus 5; procedure, shortened: as §5
[22] = Selectivity index was determined against VZV (YS) in HEL cells; format: functional
[23] = Selectivity index was determined against HSV-1 (TK-/TK+VMW1837) in E6SM cell culture; format: functional
Human alphaherpesvirus 3 [24] = assay: (§6) Minimum inhibitory concentration was determined against VZV (TK-YS/R) in HEL cells; format: functional; procedure, shortened: as §5
Cytomegalovirus [25] = assay: Minimum inhibitory concentration was determined against CMV (AD 169) in HEL cells; format: functional; settings: Human betaherpesvirus 5; procedure, shortened: as §5
Human alphaherpesvirus 3 [26] = assay: (§7) Minimum inhibitory concentration was determined against VZV (OKA) in HEL cells; format: functional; procedure, shortened: as §5
Human alphaherpesvirus 3 [27] = assay: as §6; format: functional; procedure, shortened: as §5; remark: listed apart in the source
[28] = Selectivity index was determined against VZV (OKA) in HEL cells; format: functional
[29] = Selectivity index was determined against HSV-2 (Lyons) in E6SM cell culture; format: functional
Human alphaherpesvirus 1 [30] = assay: as §3; format: functional, herpes simplex virus; procedure, shortened: as §1
Human alphaherpesvirus 3 [31] = assay: (§8) Minimum inhibitory concentration was determined against VZV (YS) in HEL cells; format: functional; procedure, shortened: as §5
Cytomegalovirus [32] = assay: Minimum inhibitory concentration was determined against CMV (Davis) in HEL cell; format: functional; settings: Human betaherpesvirus 5; procedure, shortened: as §5
[33] = Minimum inhibitory concentration was determined against HSV-2 (G) in E6SM cell culture; format: functional, herpes simplex virus; procedure, shortened: as §1
[34] = Selectivity index was determined against CMV (Davis) in HEL cells; format: functional
Human alphaherpesvirus 3 [35] = assay: (§9) Minimum inhibitory concentration was determined against VZV (TK-07/1) in HEL cells; format: functional; procedure, shortened: as §5
[36] = Minimum inhibitory concentration was determined against HSV-2 (G) in E6SM cell culture; settings: Human alphaherpesvirus 2
[37] = as §8; settings: Human alphaherpesvirus 1
Human alphaherpesvirus 2 = assay: Minimum inhibitory concentration was determined against HSV-2 (G) in E6SM cell culture
Human alphaherpesvirus 3 [38] = assay: as §7
Human alphaherpesvirus 3 [39] = assay: as §9
Human alphaherpesvirus 3 [40] = assay: as §6
[41] = Human alphaherpesvirus 1, read-out: MIC
[42] = Human alphaherpesvirus 3, read-out: MIC

## Nc1nc2c(ncn2COC(CO)CO)c(=O)[nH]1 [GANCICLOVIR]
Cytomegalovirus [1]
  MIC: 0.8 µg/mL (≈ 3.13 µM)
Human alphaherpesvirus 1 [2]; [41]
  MIC: 0.001 µg/mL (≈ 0.00392 µM)
[3]; Human alphaherpesvirus 2
  MIC: 0.001 µg/mL (≈ 0.00392 µM)
Cytomegalovirus [4]
  MIC: 0.6 µg/mL (≈ 2.35 µM)
[5]
  MIC: 0.001 µg/mL (≈ 0.00392 µM)
HEL [6]
  Cytotoxicity: > 50 µg/mL
Vero
  Cytotoxicity: > 100 µg/mL
E6SM
  Cytotoxicity: > 50 µg/mL
Human alphaherpesvirus 1 [7]
  MIC: 0.01 µg/mL (≈ 0.0392 µM)
[8]
  MIC: 0.001 µg/mL (≈ 0.00392 µM)
[9]
  MIC: 0.48 µg/mL (≈ 1.88 µM)
Human alphaherpesvirus 1 [10]
  MIC: 0.002 µg/mL (≈ 0.00784 µM)
[11]; [41]
  MIC: 0.001 µg/mL (≈ 0.00392 µM)

## Nc1nc(O)c2ncn(C3C=CC(CO)C(O)C3)c2n1 (stereo not drawn)
Human alphaherpesvirus 1 [2]
  MIC: 0.002 µg/mL (≈ 0.00721 µM)
Human alphaherpesvirus 1 [2]; [41]
  MIC: 0.003 µg/mL (≈ 0.0108 µM)
HEL [12]
  Cytotoxicity: > 20 µg/mL
[3]
  MIC: 0.07 µg/mL (≈ 0.252 µM)
[3]; [41]
  MIC: 0.1 µg/mL (≈ 0.361 µM)
[5]
  MIC: 0.07 µg/mL (≈ 0.252 µM)
HeLa
  Cytotoxicity: 400 µg/mL
[13]
  Selectivity index: >5 and >2
[14]
  MIC: 0.01 µg/mL (≈ 0.0361 µM)
[14]; [41]
  MIC: 0.01 µg/mL (≈ 0.0361 µM)
Cytomegalovirus [15]
  MIC: 0.6 µg/mL (≈ 2.16 µM)
[16]
  Selectivity index: >13 and >30
HEL [17]
  Cytotoxicity: > 20 µg/mL
[18]
  Selectivity index: >3 and >7
[19]
  Selectivity index: > 160
[20]
  Selectivity index: > 5000
Cytomegalovirus [21]
  MIC: 0.8 µg/mL (≈ 2.89 µM)
[22]
  Selectivity index: >16 and >40
[23]
  Selectivity index: >1.6 and >4
Human alphaherpesvirus 3 [24]
  MIC: 2.8 µg/mL (≈ 10.1 µM)
Cytomegalovirus [25]
  MIC: 1.5 µg/mL (≈ 5.41 µM)
Human alphaherpesvirus 3 [26]
  MIC: 1.9 µg/mL and 0.64 µg/mL
Human alphaherpesvirus 3 [27]
  MIC: 6.8 µg/mL (≈ 24.5 µM)
[28]
  Selectivity index: >10 and >30
[29]
  Selectivity index: >2.2 and >5
Human alphaherpesvirus 1 [30]
  MIC: 0.004 µg/mL (≈ 0.0144 µM)
Human alphaherpesvirus 1 [30]; [41]
  MIC: 0.004 µg/mL (≈ 0.0144 µM)
Human alphaherpesvirus 3 [31]
  MIC: 1.2 µg/mL and 0.49 µg/mL
Cytomegalovirus [32]
  MIC: 1.7 µg/mL (≈ 6.13 µM)
[11]
  MIC: 0.002 µg/mL (≈ 0.00721 µM)
[11]; [41]
  MIC: 0.003 µg/mL (≈ 0.0108 µM)
[33]
  MIC: 0.05 µg/mL (≈ 0.18 µM)
[33]; [41]
  MIC: 0.07 µg/mL (≈ 0.252 µM)
[34]
  Selectivity index: >12 and >25
Human alphaherpesvirus 3 [35]
  MIC: 5.8 µg/mL and 2.1 µg/mL

## Nc1ccn(C[C@@H](CO)OCP(=O)(O)O)c(=O)n1.O.O [CIDOFOVIR]
Cytomegalovirus [1]
  MIC: 0.2 µg/mL
Cytomegalovirus [4]
  MIC: 0.08 µg/mL
HEL [6]
  Cytotoxicity: > 50 µg/mL
E6SM
  Cytotoxicity: > 50 µg/mL

## O=c1[nH]c(=O)n([C@H]2C[C@H](O)[C@@H](CO)O2)cc1/C=C/Br [BRIVUDINE]
Human alphaherpesvirus 1 [2]; [41]
  MIC: 0.001 µg/mL (≈ 0.003 µM)
HEL [12]
  Cytotoxicity: > 50 µg/mL
[3]; [41]
  MIC: > 80 µg/mL
[5]
  MIC: > 80 µg/mL
HeLa
  Cytotoxicity: > 400 µg/mL
HEL [6]
  Cytotoxicity: > 200 µg/mL
[14]; [41]
  MIC: > 80 µg/mL
[36]
  MIC: > 80 µg/mL
Vero
  Cytotoxicity: > 400 µg/mL
E6SM
  Cytotoxicity: > 400 µg/mL
Human alphaherpesvirus 3 [24]
  MIC: > 50 µg/mL
Human alphaherpesvirus 3 [26]; [42]
  MIC: 0.003 µg/mL (≈ 0.00901 µM)
Human alphaherpesvirus 1 [30]; [41]
  MIC: 0.001 µg/mL (≈ 0.003 µM)
[9]
  MIC: > 80 µg/mL
Human alphaherpesvirus 3 [31]; [42]
  MIC: 0.03 µg/mL (≈ 0.0901 µM)
[11]; [41]
  MIC: 0.001 µg/mL (≈ 0.003 µM)
Human alphaherpesvirus 3 [35]; [42]
  MIC: > 20 µg/mL

## Nc1nc2c(ncn2COCCO)c(=O)[nH]1 [ACYCLOVIR]
Human alphaherpesvirus 1 [2]; [41]
  MIC: 0.003 µg/mL (≈ 0.0133 µM)
[3]; Human alphaherpesvirus 2
  MIC: 0.02 µg/mL (≈ 0.0888 µM)
[5]
  MIC: 0.02 µg/mL (≈ 0.0888 µM)
[37]
  MIC: 1.1 µg/mL (≈ 4.88 µM)
[14]; Human alphaherpesvirus 1
  MIC: 0.07 µg/mL (≈ 0.311 µM)
Human alphaherpesvirus 2
  MIC: 0.02 µg/mL (≈ 0.0888 µM)
Vero
  Cytotoxicity: > 400 µg/mL
Human alphaherpesvirus 3 [38]
  MIC: 0.8 µg/mL (≈ 3.55 µM)
E6SM
  Cytotoxicity: > 50 µg/mL
Human alphaherpesvirus 3 [39]
  MIC: 13 µg/mL (≈ 57.7 µM)
Human alphaherpesvirus 3 [40]
  MIC: 28 µg/mL (≈ 124 µM)
[8]
  MIC: 0.005 µg/mL (≈ 0.0222 µM)
[9]
  MIC: 9.6 µg/mL (≈ 42.6 µM)
[11]; [41]
  MIC: 0.01 µg/mL (≈ 0.0444 µM)
